High-throughput results deposited in PubChem BioAssay by several laboratories.
Only some compounds are listed: those with a hit (about 0.54% of all), similar ones and a draw of the others.
ASAP1 GAP inh: inhibitors of human ASAP1 ArfGAP activity. Q9ULH1. inhibition, % at 16.5 µM. AID 624377. hit rate 0.19% among 360,000. ASAP1-stimulated ARF1 GTP hydrolysis, GDP FP detection; in the data active = inhibition above about 25%;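 also: 0% = vehicle with enzyme and substrate and 100% = no enzyme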
PP5 inh: PP5 (human) phosphatase inhibition; purified PP5c, OMFP substrate fluorescence; inhibition, % at 6.7 µM; hit rate 0.18% among 320,000; AID 1987;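 active = inhibition above the campaign's mean inhibition across all tested compounds plus 3 SD, cut at about 9.5% in these data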;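 also: 0% = DMSO only and 100% = 100 µM cantharidin control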
Target sequence (P53041 whole entry, looked up): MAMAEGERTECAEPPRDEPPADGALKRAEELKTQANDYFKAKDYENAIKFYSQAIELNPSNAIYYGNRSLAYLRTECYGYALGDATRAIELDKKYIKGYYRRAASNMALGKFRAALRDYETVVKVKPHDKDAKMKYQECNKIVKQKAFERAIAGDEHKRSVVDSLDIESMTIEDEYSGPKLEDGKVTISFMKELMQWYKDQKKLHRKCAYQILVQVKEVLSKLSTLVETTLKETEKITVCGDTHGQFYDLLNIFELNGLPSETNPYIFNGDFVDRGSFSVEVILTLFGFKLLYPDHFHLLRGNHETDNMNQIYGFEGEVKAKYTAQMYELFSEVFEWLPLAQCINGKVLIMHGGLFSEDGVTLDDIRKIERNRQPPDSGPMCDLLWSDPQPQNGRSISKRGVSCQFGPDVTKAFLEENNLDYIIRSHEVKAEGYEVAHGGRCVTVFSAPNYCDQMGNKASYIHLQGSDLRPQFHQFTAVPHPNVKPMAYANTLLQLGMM
ARFGAP1 inh: inhibits rat ARF GTPase activating protein 1; Q62848; Arfgap1-stimulated ARF1 GTP hydrolysis, GDP FP detection; inhibition, % at 16.5 µM; hit rate 0.26% among 360,000; AID 651572;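 active = inhibition above a per-plate limit, mean inhibition of low control wells plus 3 SD, cut at about 25% in these data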;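 also: 0% = DMSO wells with enzyme and 100% = wells lacking Arfgap1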
Target sequence (Q62848 1-136 limits assumed): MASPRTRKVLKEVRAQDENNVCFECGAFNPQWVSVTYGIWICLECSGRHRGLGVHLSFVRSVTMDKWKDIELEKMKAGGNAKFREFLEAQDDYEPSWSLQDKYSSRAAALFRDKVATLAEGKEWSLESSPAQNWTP
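Assay system: purified rat His6-Arfgap1 residues 1-136 (GAP domain); Reagent: human Δ17 ARF1 bound to GTP; Dosing: 16.5 µM single point, 1.26% DMSO; Times: GTP hydrolysis reaction 2 h at 25 °C; Signal: FP, GDP Alexa 633 tracer displaced from anti-GDP antibody, 620/688 nm; Measure: % inhibition from polarization.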
PKD1 kinase inh: inhibitors of human PKD1 kinase; inhibition, % (test concentration not listed); hit rate 0.056% among 200,000; PKD1 kinase fluorescence polarization assay; AID 797; in the data active = inhibition above about 50%
PKD FP artifact: interferes with fluorescence polarization in PKD inhibitor counter-screen. shares compounds with PKD1 kinase inh. PKD1 FP assay interference counter-screen. inhibition, % at 10 µM. 85 tested, under 10 active. AID 1315; call rule not given here
Active calls of the source: *; . = no result shown.

SMILES | ASAP1 GAP inh | PP5 inh | ARFGAP1 inh | PKD1 kinase inh | PKD FP artifact
CC(C)NC(=O)NC(=O)CSc1nnc(COc2ccccc2F)n1C(C)C1CC2CCC1C2 (stereo unspecified) | . | 10* | . | 9 | .
Cc1ccc2oc(=O)c(/C=C(\O)c3cccs3)nc2c1 | -8 | 4 | 12 | . | .
O=C(Nc1ccccc1)ON=C1c2ccccc2-c2ccccc21 | -7 | 3 | -7 | 51* | 4
CCCNC(=O)CN(c1ccc(F)cc1)S(=O)(=O)c1ccc2c(c1)OCCO2 | 10 | 3 | 9 | 56* | -14
COCC(C)n1c(C)cc(C(=O)COC(=O)c2cccn2C)c1C (stereo unspecified) | 0 | . | 12 | . | .
CC(C)CNc1cccc2c1S(=O)(=O)N[C@@H](Cc1ccccc1)CO2 | 5 | . | 16 | . | .
CC(=O)Nc1ccc2c(c1)c1ccccc1n2C(C)=O | -15 | 3 | 13 | 59* | -13
COc1ccc2nc3sc(C(=O)NCCCN4CCc5ccccc5C4)cc3cc2c1 | 12 | -4 | 13 | 56* | -17
Cc1ccc(Cl)cc1NC(=O)C1CC1c1ccccc1 (stereo unspecified) | -2 | 1 | 0 | . | .
CCOc1cccc(C2C(C(=O)c3ccc(C)o3)=C(O)C(=O)N2c2nccs2)c1 (stereo unspecified) | 10 | -1 | 5 | 88* | 71*
O=S(=O)(c1cc(O)ccc1O)c1cccc2c(S(=O)(=O)c3cc(O)ccc3O)cccc12 | 22 | 4 | 25* | . | .
O=C1Nc2ccccc2C1=Nc1cccc([N+](=O)[O-])c1 | -8 | 0 | 1 | . | .
COC(=O)[C@]12C[C@H](CC(=O)NCC3CCCCC3)C(=O)N(Cc3ccccc3)C1=C[C@H](C(C)(C)C)O[C@@H]2C | -26 | . | -2 | . | .
CCCCCCCCN1C(=O)[C@H](CC(=O)N2CCSCC2)C[C@@]2(C(=O)OC)CC(C)(C)CC=C12 | -4 | . | 1 | . | .
COc1ccc(NC(=O)CN(C)C(=O)c2cn(-c3ccccc3)nc2-c2ccc(OC)cc2)cc1 | -8 | 4 | 5 | . | .
COc1ccc(C(=O)Cn2c(Cl)nc3c2c(=O)n(C)c(=O)n3C)cc1 | -4 | 0 | -4 | . | .
CCCCCCCCN1C(=O)[C@@H](CC(=O)N2CCN(C(=O)c3ccco3)CC2)C[C@@]2(C(=O)OC)C1=C[C@H](C(C)(C)C)O[C@@H]2C | 2 | . | -2 | . | .
COc1ccc(OC)c(Nc2nnc(C)c(=O)[nH]2)c1 | 7 | -1 | -7 | -8 | .
Cc1c(C(=O)N/N=C/c2ccc(O)c(Br)c2)sc(N)c1C#N | 18 | 1 | 4 | 76* | -17
O=C(N/N=C/c1cccnc1)c1[nH]ncc1Br | 6 | 0 | -4 | -4 | .
COc1ccc(NC(=O)c2cn(-c3ccccc3)nc2-c2cc3ccccc3o2)cc1 | 29* | 5 | 10 | -7 | .
CCOC(=O)c1[nH]c2cc(OC)c(OC)cc2c1NC(=O)CN1CCN(C)CC1 | . | . | . | 76* | -2
CC1=NN(c2ccccc2)C(=O)/C1=C\c1c(C)[nH]n(-c2ccccc2)c1=O | -8 | 0 | -11 | 4 | .
CCc1c(-c2ccc(OC)cc2)ncn1CCc1ccccc1OC | -12 | . | 1 | . | .
COCC(C)n1c(C)cc(C(=O)COC(=O)c2nc3nc(C)cc(C)n3n2)c1C (stereo unspecified) | 11 | -4 | 2 | 98* | -6
SMILES | ASAP1 GAP inh | PP5 inh | ARFGAP1 inh | PKD1 kinase inh | PKD FP artifact
Cc1cc2ncn(/N=C/c3cccnc3)c2cc1C | 8 | 0 | -3 | 7 | .
OC(c1ccccc1)(c1ccccc1)C1CCN(CCCOc2ccncc2)CC1 | 7 | . | 8 | . | .
O=C1c2ccccc2C(c2nnnn2-c2ccc3c(c2)OCCO3)N1CCc1c[nH]c2ccccc12 (stereo unspecified) | 4 | . | 4 | . | .
O=C(Nn1cnnc1)c1ccc(Cl)cc1 | 3 | 9.6* | -2 | . | .
O=C(Nn1cnnc1)c1ccc(F)cc1 | 5 | 1 | 8 | . | .
Cc1cc(N=CC2=C(O)CC(C)(C)CC2=O)no1 | -5 | 0 | -5 | 60* | -4
CCCCn1c(=O)[nH]c2nc3cc(N)ccc3nc2c1=O | 1 | -6 | 2 | 60* | 7
Cc1ccc(C(=O)NCC(=O)N2CCN(c3ccccc3O)CC2)s1 | -3 | . | -1 | . | .
C[C@H]1[C@H](c2ccccc2)Oc2cccc(NCCc3ccccc3)c2S(=O)(=O)N1Cc1cccc(Cl)c1 | 13 | . | 1 | . | .
COc1nc(Nc2ccc(O)cc2)nc(OC(C(F)(F)F)C(F)(F)F)n1 | 4 | 8 | 13 | -7 | .
Cn1c(OCc2cccnc2)nc2c1c(=O)n(Cc1ccc(Br)cc1)c(=O)n2C | 2 | 1 | 4 | 97* | -4
O=C(COc1ccccc1)N/N=C/c1sc(=O)n(Cc2cccc(C(=O)O)c2)c1Cl | -13 | 3 | 4 | . | .
Cc1ccc(NC(=O)C2C3CCC(O3)C2C(=O)O)c(Br)c1 (stereo unspecified) | -4 | 73* | -2 | . | .
Cc1cc(NC(=O)CCC(=O)N(Cc2ccco2)C(C(=O)NCC2CCCO2)c2ccncc2)no1 (stereo unspecified) | 0 | 1 | 2 | 74* | .
NC(=NCCc1c[nH]c2ccccc12)NS(=O)(=O)c1cc(F)ccc1F | -5 | 1 | 1 | 52* | -15
CCc1c(-c2cccc(Br)c2)ncn1CCc1ccccc1OC | -1 | . | -11 | . | .
COc1ccc2c(c1)[C@@H](NC(=O)C(F)(F)F)[C@@H]1CCCC[C@]21c1ccccc1 | -3 | . | 14 | . | .
CCOc1ccc2noc3c2c1C(=O)c1ccccc1-3 | 14 | -24 | 13 | 97* | 62*
C#CCn1cc(/C=N/NC(=O)COc2cccc3cccnc23)c2ccccc21 | 20 | 2 | 7 | 3 | .
C[C@@H]1CN([C@H](C)CO)C(=O)CCCn2cc(nn2)CO[C@H]1CN(C)S(=O)(=O)c1ccc(Cl)cc1 | -4 | . | -8 | . | .
O=C1c2ccccc2-c2onc3ccc(NCc4ccco4)c1c23 | . | -7 | . | 60* | 6
O=C(Nc1ccccc1Cl)ON=C1c2ccccc2-c2ccccc21 | . | 5 | . | 61* | -11
C#CCOCCOCCOCCNc1nc(N2CCN(C(=O)CCCCCCCCCCNC(=O)[C@H]([C@@H](C)CC)n3cc(CCCCN=C(N)N)nn3)CC2)nc(N2CCN(C(=O)CCCCCCCCCCNC(=O)[C@H](CCCN=C(N)N)n3cc(C[C@@H](C)CC)nn3)CC2)n1 | . | 9.8* | . | . | .
O=C1CSCN1c1cc(Cl)ccc1Cl | -1 | 2 | 2 | 75* | .
COc1ccc(C2C(C(=O)c3cccs3)=C(O)C(=O)N2c2nncs2)cc1 (stereo unspecified) | 10 | 2 | 7 | 67* | 34
CC(C)Nc1nc(NC(C)C)nc(N(C)C(N)=O)n1 | 16 | 1 | 13 | 3 | .
COc1ccccc1/C=N/NC(=O)CN(C1=NS(=O)(=O)c2ccccc21)c1ccccc1 | 8 | 3 | 40* | -5 | .
O=C(O)c1sc2cc(C(F)(F)F)cnc2c1-c1ccccc1 | 25* | -3 | 12 | -11 | .
CCN1/C(=C/C(C)=O)Sc2ccc(OC)cc21 | 13 | 0 | 0 | 78* | -14
